ChEMBL document CHEMBL4513216, “Probing the Open Global Health Chemical Diversity Library for Multistage-Active Starting Points for Next-Generation Antimalarials” (ACS Infect Dis, 2020)

Assay: Toxicity liver stage against HepG2, at 10uM
Assay type: cell-based
Set-up: test concentration 10 uM, cell line HepG2-A16-CD81EGFP
Conditions: human, HepG2-A16-CD81EGFP cells; read-out: INHIBITION
How it was run: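 Uninfected HepG2-A16-CD81EGFP cells, 3 × 10^3 per well, 1536-well, plated on prespotted compound at 10 μM final, parasite-free screening media added to match infected plates; puromycin 10 μM positive, DMSO 0.5% negative; run in parallel with 48 h PbLuc assay at 37 °C, 5% CO2; viability by CellTiter-Glo luminescence, normalized to controls.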

SMILES	cytotoxicity at 10 µM [%]
CC(C)CS(=O)(=O)N1C[C@@H]2C[C@H](C(=O)N(C)C)[C@H](C1)O2	8.66
CCOC1CCN(C(=O)Nc2ccc(=O)n(C)c2)CC1	-10.4
CC(C)c1nsc(N2CCOC3(CCCC3)C2)n1	0.243
CC(C)n1cnnc1CN(C)CC1CCCNC1 (stereo unspecified)	3.05
CC(C)c1cc(C(=O)NCC2CCCN(c3ncccn3)C2)n(C)n1 (stereo unspecified)	17.2
CC1CCN(S(=O)(=O)c2cccn(CC(=O)N3CCOCC3)c2=O)CC1	2.11
Cc1nc(C(C)C)sc1C(=O)NCCSc1nccn1C	-1.7
Cn1cc(C2CCCN2C(=O)c2cnc(-c3cccs3)s2)cn1 (stereo unspecified)	4.99
c1ccc(CCCC2CN(Cc3ncc[nH]3)CCO2)cc1 (stereo unspecified)	-3.83
CCn1c(=NC(=O)CSCC(=O)Nc2nccs2)sc2ccccc21	-2.17
CN(C)C(=O)C1CCC2(CCN(C(=O)Nc3cccc(F)c3)CC2)O1 (stereo unspecified)	-104
CCn1nc(C)cc1S(=O)(=O)N1CCC2(CCCN(C(C)C)C2=O)C1 (stereo unspecified)	-16.3
CCc1ncc(C(=O)NCCNC(=O)Cc2ccc(F)cc2)s1	-2.57
CCC1=N[C@@]2(CC[C@@H]3CN(S(=O)(=O)CC(C)C)C[C@@H]32)C(=O)N1CC	0.167
CSc1cccc(CC(=O)N[C@@H]2CCNC[C@H]2O)c1	-1.72
Cc1nn(CCNC(=O)c2cc(C3CC3)[nH]n2)c(C)c1Cl	-3.73
CC(=O)N1CCN(C(=O)CCOc2ccc(C(C)C)cc2)CC1	-6.51
CN(Cc1ccco1)C(=O)CN1C(=O)c2cc(Cl)c(Cl)cc2C1=O	1.11
CCCC(NC(=O)c1ccc(C)cc1C)c1nnn[nH]1 (stereo unspecified)	-3.82
CCN1CCOC(CNCc2csc(C)n2)C1 (stereo unspecified)	-5.13
COc1ccccc1C1(CNc2ccc(C(=O)N(C)C)cn2)CC1	-10.5
O=C(CS(=O)(=O)c1cccc[n+]1[O-])NC1CCCc2ccccc21 (stereo unspecified)	-3.46
CNc1ccnc(NCCC(=O)Nc2ccccc2C)n1	-1.53

SMILES	cytotoxicity at 10 µM [%]
CC(=O)N1CCN(c2nc(C(F)(F)F)nc3sc(C)c(C)c23)CC1	-4.33
CCOCC(=O)N1CCC(C(O)c2ccc(F)cc2)CC1 (stereo unspecified)	-3.83
CCC(Nc1nc(C(C)C)nc2c1cnn2C)c1ccc(O)cc1 (stereo unspecified)	-51.2
CC(=O)N1CCn2cc(CNC(=O)c3cccn3C)nc2C1	1.88
CCN1CCN(c2nc(C(C)C)nc3c(C)nn(CC)c23)CC1	-12.6
O=S(=O)(NCCCn1ccc2ccccc21)N1CCCCC1	12.8
O=C(NCc1ccccc1Cn1cncn1)C1CCCCC1	-2.06
CN(Cc1ccsc1)C(=O)CN1CCCCC1Cn1cccn1 (stereo unspecified)	-1.07
CCN(CCCc1ccccc1C)S(C)(=O)=O	2.86
Cc1ccc(-c2ccnc(NCC(O)c3ccc(O)cc3)n2)c(C)n1 (stereo unspecified)	0.781
CN(c1ccc(F)c(F)c1)S(=O)(=O)c1cc(C(=O)O)cs1	-4.89
NC(=O)C1CCCN1Cc1ccccc1NC(=O)Cc1cccs1 (stereo unspecified)	7.31
CCn1cc2c(n1)CN(C(=O)c1ccncc1)CC2COCC1CC1 (stereo unspecified)	-2.37
CCCC(=O)N1CCC(c2cc3cccnc3c(O)n2)CC1	-3.63
O=C(CCc1cc2n(n1)CCCNC2)NCCS(=O)(=O)N1CCCC1	0.698
O=C1N(c2ccsc2)CCC12CCCN(Cc1ccccn1)C2 (stereo unspecified)	2.03
O=C(NC[C@H]1OC[C@@H](NCc2ccccn2)[C@@H]1O)c1ccc(F)cc1	-2.65
N[C@H]1CN(S(=O)(=O)c2cccnc2)C[C@@H]1C1CC1	7.28
C[C@H]1CN(C)C[C@@]12COCCN(C(=O)Cc1ccccc1)C2	3.65
Cc1ccccc1C(=O)NC(C)CN1CCOC1=O (stereo unspecified)	4.33
CC(NC(N)=O)C(=O)NCc1ccc(Br)c(F)c1 (stereo unspecified)	7.97
CCNC(=O)N1CCC(NC(=O)NCCCc2cccc(F)c2)C1 (stereo unspecified)	-47.5
CCN(c1ccc(C(=O)NCc2cc[nH]n2)cc1)C(C)C	11.9
